Source: PubChem (several laboratories)
In the library only some 6.4% were active in any assay of this set; here they are far more common.
Ecoli tolC: E. coli tolC mutant growth inhibition; E. coli BW25113 tolC mutant growth, OD615; growth inhibition, % at 10 µM (by protocol); hit rate 2.2% among 65,000; AID 573;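 active means growth inhibition at or above a cutoff equal to the mean over every tested compound plus 3 SD, cut at about 60% in these data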;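 further: growth measured after 20 h incubation at 37 °C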
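Assay system: tolC-deleted E. coli BW25113. Medium: kanamycin-containing LB broth (50 µg/mL). Dosing: 10 µM final, single dose. Timing: bacterial growth with compound for 20 h at 37 °C. Detection: A615 absorbance measurement. Read-out basis: growth inhibition in percent.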
H69AR growth 86K: blocks growth of human H69AR lung tumor cells. hit rate 6% among 85,000. viability, % at 10 µM. H69AR lung tumor viability, ATP luminescence, 72 h; hits give low values. AID 598;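 active means viability at or below 40%; inactive means viability above 40%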;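 further: multidrug resistant small cell line overexpressing MRP-1 efflux transporter; 100% = mean luminescence of untreated control wells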
Lung fibro prol: blocks proliferation of human lung fibroblasts; viability, % at 10 µM; LL 47 human lung fibroblast viability, ATP luminescence; hits give low values; AID 719; hit rate 1.1% among 85,000;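 active means viability at or below 50% in the single dose screen; inactive means viability above 50%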;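 further: compound exposure lasted 72 h before the ATP readout; 100% = median luminescence of untreated cell-only wells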
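Material: Human LL 47 lung fibroblast cells | Input: 1,150 cells/well | Buffer or medium: IMEM plus 15% FBS | Compound dosing: 0.1% DMSO in all compound wells | Times: Overnight cell rest, 72 h compound treatment at 37 °C | Signal: CellTiter-Glo luminescence measuring cellular ATP | Measure: % viability versus median cells-only luminescence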
Ecoli WT expand: E. coli BW25113 growth inhibition, expanded screen | OD600 absorbance | growth inhibition, % at 100 µM | hit rate 0.15% among 98,000 | AID 710;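 active means growth inhibition above about 50% at one test dose, limit read from the data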;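 further: growth measured after 20 h incubation at 37 °C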
HUVEC inhibit: inhibitors of human endothelial cell proliferation; hit rate 1.1% among 86,000; HUVEC proliferation, CellTiter-Glo luminescence, 72 h; hits give low values; viability, % at 10 µM (by protocol);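 active means viability at or below 30%; inactive means viability above 30%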;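 further: 100% = median luminescence of DMSO-only cell control wells on each plate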
Jurkat viability: reduces viability or proliferation of Jurkat cells; hit rate 1.2% among 56,000; Jurkat E6.1 viability, ATP luminescence, 48 h; inhibition, % at 4 µM;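 active means inhibition above the mean inhibition of all tested compounds plus 3 SD, cut at about 28% in these data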
Numbers without * were called inactive; nt = no result shown.

SMILES | Ecoli tolC | H69AR growth 86K | Lung fibro prol | Ecoli WT expand | HUVEC inhibit | Jurkat viability
O=c1/c(=C/c2ccco2)sc2nc(-c3ccccc3Br)nn12 | -12 | 94 | 98 | -12 | 108 | 2
COc1ccc(OC)c(N(CC(=O)Nc2cccnc2)S(=O)(=O)c2ccc(C)cc2)c1 | nt | 18* | 59 | -9 | 50 | nt
O=C(Nc1cc(C(F)(F)F)ccc1N1CCOCC1)c1ccc[n+]([O-])c1 | nt | 101 | 102 | -5 | 102 | nt
CN1CC=C2C(C#N)=C(N)C(C#N)(C#N)[C@H](c3cccc(Cl)c3)C2C1 (some centres undefined) | 4 | 62 | 87 | 6 | 89 | nt
COc1ccc(C(=O)Nc2cc(C)c3c(=O)oc4ccccc4c3n2)cc1 | nt | 39* | 103 | -18 | 49 | nt
COCCOC(=O)c1c(C)oc2ccc(O)c(CN3CCC(C)CC3)c12 | -10 | 87 | 95 | 1 | 92 | -5
O=C(NCCO)c1cc2ccccc2cc1O | -19 | 89 | 99 | -2 | 96 | 1
Cc1cccc(C)c1NC(=O)CSc1nnnn1-c1ccc(C(=O)O)cc1 | nt | nt | nt | 3 | nt | nt
CCOc1ccc2[nH]c3c(N4CCN(c5ccccn5)CC4)ncnc3c2c1 | 66* | nt | 85 | -11 | 52 | 6
Cc1ccsc1/C=C/c1ccc2ccccc2n1 | nt | nt | nt | -3 | nt | nt
CCN(CC)C(=O)c1sc2[nH]c(=S)n(-c3ccccc3)c(=O)c2c1C | nt | nt | nt | 3 | nt | nt
COc1cc(C(=O)Nc2sc3c(c2C(=O)NCc2ccco2)CCCC3)cc(OC)c1OC | nt | 60 | 87 | -12 | 68 | nt
Cc1cc2c3c(c1)C1(SCC(=O)N1c1ccc(F)cc1)C(=O)N3C(C)(C)CC2C (centres undefined) | nt | 96 | 84 | 5 | 91 | nt
O=C1NCCCC2c3c(cc(Br)c(O)c3Br)OC12N1CCOCC1 (centres undefined) | -14 | 100 | 109 | 8 | 100 | -10
O=C(CSc1nc(-c2ccc(F)cc2)cs1)NC(=O)NCc1ccco1 | -5 | 94 | 102 | -12 | 101 | 4
O=C(NCCc1ccncc1)Nc1ccc(Cl)cc1 | -2 | 93 | 91 | 35 | 89 | 1
O=C(c1ccc(Cl)cc1Cl)N1CCC(c2nc3c(nnn3Cc3ccco3)c(=O)[nH]2)CC1 | 18 | 60 | 92 | -2 | 74 | -10
O=C(NC1CCCCC1)c1sc(=S)n2c1[nH]c(=O)c1ccccc12 | 100* | 43 | 102 | -11 | 69 | 0
Cc1ccc(NC(=O)C2=C(O)CCn3c2nc2ccccc23)cc1 | nt | 26* | 84 | -10 | 93 | nt
CCCOC(=O)c1ccc(-c2c(C)noc2-c2ccc(OC)cc2O)o1 | 99* | 75 | 87 | -6 | 98 | 8
CCOC(=O)C1=C(C)N=c2s/c(=C\c3ccncc3)c(=O)n2C1c1ccc2c(c1)OCO2 (centres undefined) | 21 | 3.0* | 71 | -6 | 50 | nt
COCc1c(C(=O)OCc2nc(N)nc(Nc3ccccc3C)n2)oc2ccccc12 | 21 | nt | nt | -9 | nt | 2
COc1ccc(NC(=O)Nc2nnc(-c3ccccc3SCc3ccccc3)s2)cc1 | nt | 48 | 95 | -11 | 69 | nt
COc1ccc(-c2nnn(Cc3ccccc3F)n2)cc1 | nt | 90 | 92 | nt | 101 | nt
O=C1CN(C(=O)c2cnccn2)c2ccccc2N1 | -18 | 107 | nt | -2 | 92 | -6
SMILES | Ecoli tolC | H69AR growth 86K | Lung fibro prol | Ecoli WT expand | HUVEC inhibit | Jurkat viability
COc1ccc(-c2n[nH]c(C(F)(F)F)c2-c2cc3ccccc3o2)c(O)c1 | 100* | 11* | 79 | 17 | 12* | nt
Nc1c(C(=O)NCCN2CCOCC2)c2nc3ccccc3nc2n1CCc1ccccc1F | 25 | 26* | 92 | 11 | 43 | -6
CN1CCN(C(c2cccnc2)c2ccc3cccnc3c2O)CC1 (centres undefined) | -2 | 16* | 86 | 20 | 87 | 2
COc1ccc(C2=Nn3c(nnc3-c3ccco3)SC2)cc1 | nt | 20* | 78 | -8 | 66 | nt
Cc1cccc(-n2c(SCC(=O)Nc3ccc4c(c3)OCO4)nnc2-c2ccoc2C)c1 | -12 | 9.2* | 59 | -6 | 48 | -2
CCOc1ccc2nc(NC(=O)CSc3nc4c(c(=O)n(C)c(=O)n4C)n3C(C)C)sc2c1 | 27 | 30* | 100 | -23 | 8.9* | 0
Cn1nc(-c2ccc(C(=O)Nc3cccc(Cl)c3)cc2)c2ccccc2c1=O | nt | 4.3* | 52 | 2 | 41 | nt
COc1ccc(C(=O)Nc2ccc(S(=O)(=O)N3CCCCC3C)cc2)c(OC)c1OC (centres undefined) | 66* | nt | nt | -12 | nt | 1
COC(=O)c1nc(N)sc1-c1ccccc1 | -22 | 86 | 96 | 1 | 87 | 4
[N-]=[N+]=CC(=O)c1ccnc(C(=O)C=[N+]=[N-])c1 | 8 | 86 | 107 | 55* | 98 | nt
O/N=C1\CC/C(=N\O)c2nn(-c3ccccc3Cl)nc21 | -7 | nt | 47* | -1 | 77 | -3
Cc1c(C(=O)N2CCN(c3ccccc3F)CC2)sc2nc(-c3ccccc3)cn12 | 51 | 93 | 102 | -8 | 108 | -4
CCOC(=O)N1CCN(C(=O)CSCC(=O)N=c2sc3ccccc3n2C)CC1 | -1 | 88 | 99 | 4 | 100 | nt
COc1ccc(N2CCN(CC(=O)Nc3nc4c(s3)CC(C)CC4)CC2)cc1 (centres undefined) | 100* | 88 | 101 | -12 | 106 | 0
CCCCNC(=O)c1sc(=S)n2c1[nH]c(=O)c1ccccc12 | 100* | 26* | 96 | 11 | 60 | 12
COc1cc(N=c2ssnc2Cl)cc(OC)c1OC | -24 | 1.7* | 47* | 13 | 56 | 13
CCN1CCc2c(C#N)c(NCc3ccccc3)nc(N(CC)CC)c2C1 | 2 | 58 | 82 | 15 | 55 | nt
CCN(CC)S(=O)(=O)c1ccc2oc(C(=O)NCc3ccc(C)cc3)c(C)c2c1 | nt | 38* | 88 | -14 | 85 | nt
O=c1cc(O)c2c(=O)n(-c3ccccc3)c3ccccc3c2o1 | 43 | 12* | 100 | 0 | 87 | -4
COC(=O)c1ccsc1NC(=O)CN1CCN(c2ccc(F)cc2)CC1 | 70* | 74 | 99 | -14 | 100 | 2
CC1(C)Cc2c(cnn2-c2ccccc2)-c2c1c1ccccc1n2CC(O)CBr (centres undefined) | nt | 16* | 82 | -2 | 58 | nt
COc1ccc(-c2noc(CCC(=O)Nc3ccc(C)c(C)c3)n2)cc1 | 6 | 91 | 92 | -1 | 95 | 6
CCOC(=O)c1ccccc1NC(=O)c1cccc(F)c1 | nt | 89 | 98 | 0 | 95 | nt
CCOc1cc(/C=C(/C#N)c2nc3ccccc3[nH]2)ccc1OCc1ccc(C(=O)O)o1 | nt | nt | nt | -2 | nt | nt
Cc1oc2c(c1C(=O)c1ccc(Cl)cc1)C(=O)C(=O)c1ccccc1-2 | nt | nt | nt | 1 | nt | nt
COc1ccc2c(=O)c3c(=O)n(Cc4ccco4)c(-c4ccco4)nc3oc2c1 | nt | 71 | 112 | -11 | 86 | nt
CCOc1ccc2nc(NC(=O)COC)sc2c1 | 6 | 98 | 94 | -8 | 83 | nt
COc1ccc2nc(NC(=O)C3CCCN(S(=O)(=O)c4cccs4)C3)sc2c1 (centres undefined) | 68* | 44 | 113 | -6 | 99 | -2
CCCCn1c(NC(=O)c2ccc(F)cc2)c(C#N)c2nc3ccccc3nc21 | 88* | nt | nt | nt | nt | 5
